These results are taken from ChEMBL document CHEMBL2169850, “3,6-bis(3-alkylguanidino)acridines as DNA-intercalating antitumor agents” (Eur J Med Chem, 2012).

Test [1] has as its system HL-60. The test is described as follows: Induction of apoptosis in human HL60 cells at 5 to 25 uM incubated for 72 hrs by AnnexinV/propidium iodide staining method. The test is classed as functional, cell-based. In a few lines:
(§1)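 HL-60 cells (1.5 × 10^5) were treated at 5–25 µM for 24, 48 or 72 h and harvested. They were stained with Annexin V-FITC for 10 min in HEPES/CaCl2/NaCl binding buffer, washed, briefly stained with PI (1 mg/mL) and analysed by flow cytometry for apoptosis and necrosis. Mean ± SD, n ≥ 3.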

Test [2] deals with HL-60. Nature of the test: Cell cycle arrest in human HL60 cells assessed as accumulation at G1 phase at 5 uM incubated for 48 hrs by flow cytometry (reference value: 38.29 +/- 0.22%). Type of test: functional. On the technique in general: A flow cytometer gives signals particle by particle.
The test system of test [3] is HL-60. Nature of the test: Antiproliferative activity against human HL60 cells assessed as cell number at 5 uM incubated for 48 hrs by Coulter counting method. Type of test: functional. In a few lines:
(§2)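 HL-60 cells in RPMI with 10% heat-inactivated FCS, antibiotics and amphotericin, 37 °C, 5% CO2, seeded in 60 mm dishes. Compound added at 5, 15 or 25 µM for 24, 48 or 72 h. Absolute cell counts taken by Coulter counter and expressed as percentage of untreated control. Mean ± SD of at least three independent experiments; one-way ANOVA with Tukey test, p < 0.05.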

The target of test [4] is T1, DNA topoisomerase 1 (Homo sapiens) (UniProt P11387).
T1 sequence (whole entry): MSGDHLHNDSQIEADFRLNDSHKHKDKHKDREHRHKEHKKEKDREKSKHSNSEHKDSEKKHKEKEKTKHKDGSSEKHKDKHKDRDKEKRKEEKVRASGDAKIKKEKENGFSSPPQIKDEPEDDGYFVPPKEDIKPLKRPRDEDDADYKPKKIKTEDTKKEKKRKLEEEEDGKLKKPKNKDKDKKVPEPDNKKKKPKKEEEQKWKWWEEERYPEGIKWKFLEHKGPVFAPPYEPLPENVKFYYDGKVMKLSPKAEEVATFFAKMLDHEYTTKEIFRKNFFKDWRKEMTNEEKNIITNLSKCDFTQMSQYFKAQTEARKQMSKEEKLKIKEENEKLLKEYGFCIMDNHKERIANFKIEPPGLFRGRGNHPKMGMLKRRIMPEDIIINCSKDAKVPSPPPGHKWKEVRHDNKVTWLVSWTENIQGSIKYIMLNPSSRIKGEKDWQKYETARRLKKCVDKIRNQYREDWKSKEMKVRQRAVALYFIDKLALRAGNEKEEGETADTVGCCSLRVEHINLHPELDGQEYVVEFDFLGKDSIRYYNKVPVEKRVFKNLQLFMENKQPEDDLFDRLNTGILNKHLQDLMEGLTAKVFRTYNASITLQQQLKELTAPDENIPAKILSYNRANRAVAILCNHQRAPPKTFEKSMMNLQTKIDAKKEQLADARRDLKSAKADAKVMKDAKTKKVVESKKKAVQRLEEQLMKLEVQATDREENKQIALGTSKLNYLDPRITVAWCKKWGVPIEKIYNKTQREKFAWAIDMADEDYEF
The test is described as follows: Inhibition of human topoisomerase 1 assessed as reduction in pBR322 DNA relaxation of relaxation at 60 uM by DNA unwinding assay.

Test [5] relates to HL-60. Nature of the test: Antiproliferative activity against human HL60 cells assessed as cell number at 25 uM incubated for 48 hrs by Coulter counting method. Type of test: functional. The gist of the method:
as §2

Test [6] has as its system HL-60. The test is described as follows: Cell cycle arrest in human HL60 cells assessed as accumulation at S phase at 5 uM incubated for 48 hrs by flow cytometry (reference value: 45.29 +/- 1.23%). The test is classed as functional.
The subject of test [7] is HL-60. Nature of the test: Cell cycle arrest in human HL60 cells assessed as accumulation at G2/M phase at 25 uM incubated for 24 hrs by flow cytometry (reference value: 19.62 +/- 0.96%). Type of test: functional.
The subject of test [8] is HL-60. The test is described as follows: Cell cycle arrest in human HL60 cells assessed as accumulation at G2/M phase at 5 uM incubated for 72 hrs by flow cytometry (reference value: 12.68 +/- 3.21%). Type of test: functional.
For test [9], the system named is HL-60. Nature of the test: Induction of caspase-3 activation in human HL60 cells at 5 to 25 uM incubated for 24 to 72 hrs by FACS assay. Type of test: functional, cell-based. In a few lines:
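HL-60 cells (RPMI with 10% heat-inactivated FCS, 37 °C, 5% CO2) were seeded in dishes and treated 24, 48 or 72 h. Cells were fixed and permeabilized 20 min on ice, then stained 30 min at RT with FITC anti-active caspase-3 antibody. Read-out was the percentage of positive cells by flow cytometry. Mean ± SD of at least three independent experiments; ANOVA with Tukey.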

Test [10] deals with Nucleic Acid. The test is described as follows: Binding affinity to calf thymus DNA assessed as melting temperature at 12.4 uM by thermal denaturation study. The test is classed as nucleic-acid assay. The settings on record: Bos taurus.
Test [11] deals with HL-60. The test is described as follows: Cell cycle arrest in human HL60 cells assessed as accumulation at S phase at 25 uM incubated for 24 hrs by flow cytometry (reference value: 44.41 +/- 0.77%). Type of test: functional.
The subject of test [12] is HL-60. Nature of the test: Induction of apoptosis in human HL60 cells at 5 to 25 uM incubated for 48 hrs by AnnexinV/propidium iodide staining method. Type of test: functional, cell-based. In a few lines:
as §1

Test [13] relates to HL-60. The test is described as follows: Antiproliferative activity against human HL60 cells assessed as cell number at 25 uM incubated for 72 hrs by Coulter counting method. The test is classed as functional. The gist of the method:
as §2

The subject of test [14] is HL-60. The test is described as follows: Antiproliferative activity against human HL60 cells assessed as cell number at 15 uM incubated for 24 hrs by Coulter counting method. The test is classed as functional. The gist of the method:
as §2

In test [15] the test system is HL-60. The test is described as follows: Cell cycle arrest in human HL60 cells assessed as accumulation at G1 phase at 25 uM incubated for 72 hrs by flow cytometry (reference value: 47.02 +/- 6.19%). Type of test: functional.
Test [16] has as its system HL-60. The test is described as follows: Cell cycle arrest in human HL60 cells assessed as accumulation at S phase at 25 uM incubated for 72 hrs by flow cytometry (reference value: 40.30 +/- 3.15%). Type of test: functional.
The test system of test [17] is HL-60. Nature of the test: Cell cycle arrest in human HL60 cells assessed as accumulation at G1 phase at 15 uM incubated for 72 hrs by flow cytometry (reference value: 47.02 +/- 6.19%). Type of test: functional.
In test [18] the test system is HL-60. Nature of the test: Cell cycle arrest in human HL60 cells assessed as accumulation at S phase at 5 uM incubated for 24 hrs by flow cytometry (reference value: 44.41 +/- 0.77%). The test is classed as functional.
Test [19] has as its system HL-60. The test is described as follows: Cell cycle arrest in human HL60 cells assessed as accumulation at G1 phase at 25 uM incubated for 24 hrs by flow cytometry (reference value: 35.96 +/- 1.63%). Type of test: functional.
The target of test [20] is T1, DNA topoisomerase 1 (Homo sapiens). The test is described as follows: Inhibition of human topoisomerase 1 assessed as reduction in pBR322 DNA relaxation of relaxation at 5 uM by DNA unwinding assay.
The subject of test [21] is HL-60. The test is described as follows: Antiproliferative activity against human HL60 cells assessed as cell number at 5 uM incubated for 24 hrs by Coulter counting method. The test is classed as functional. In a few lines: as §2
Test [22] deals with HL-60. The test is described as follows: Cell cycle arrest in human HL60 cells assessed as accumulation at S phase at 5 uM incubated for 72 hrs by flow cytometry (reference value: 40.30 +/- 3.15%). The test is classed as functional.
The subject of test [23] is HL-60. The test is described as follows: Cell cycle arrest in human HL60 cells assessed as accumulation at G1 phase at 5 uM incubated for 24 hrs by flow cytometry (reference value: 35.96 +/- 1.63%). Type of test: functional.

Molecules are shown by their SMILES. Activity calls are given as the source filed them. No cut-off for these calls is given here.

Take `CCCCCCNC(=N)Nc1ccc2cc3ccc(NC(=N)NCCCCCC)cc3nc2c1.Cl.Cl.O`: the outcome in test [1], in [9], in test [12] and in test [20] was Active. Also, the Activity came out at 45.1% in test [2]; 72.18% in test [3]; 40.67% in test [5]; 43.54% in [6]; 10.37% in test [7]; 7.47% in test [8]. In addition, the Activity was 38.11% in [11]; 20.46% in test [13]; 74.49% in test [14]; 73.59% in test [15]; 22.5% in test [16]; 70.31% in test [17]. Moreover, the Activity in test [18] is reported as 47.31%; in test [19] it was 51.52%; in test [21] it was 73.7%; in test [22], 43.6%; in test [23] it was 36.31%. Also, the “Topoisomerase 1 inhibition (active/inactive)” value in test [4] was “Active”. Further, in test [10], the Tm came out at 89 °C.
`CCNC(=N)Nc1ccc2cc3ccc(NC(=N)NCC)cc3nc2c1.Cl.Cl.O`: the result in test [1], in test [2], in [6], in test [7], in test [8] and in test [9] was inactive. Moreover, the outcome in test [11], in [12], in [15], in [16], in test [17] and in test [18] was inactive. The result in test [19], in [22] and in test [23] was inactive. For the same compound, the Activity in test [3] is 78.56%; in test [5], 86.85%; in test [13] it was 94.84%; in [14], 78.95%; in test [21], 71.7%. Moreover, the “Topoisomerase 1 inhibition (active/inactive)” value in test [4] is “Active”. Further, in test [10], the Tm was determined as 84 °C. Moreover, the result in test [20] was Active.

The Tm is the temperature at the midpoint of the melting transition.
